Source: ChEMBL document CHEMBL1122990, “Cyclic melanotropins. 9. 7-D-Phenylalanine analogues of the active-site sequence” (J Med Chem, 1985)

How the values were obtained:
lizara = assay: Potency in the lizard (Anolis carolinensis) skin bioassay relative to alpha-MSH; type: functional
Method in brief: (§1)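 In vitro Anolis carolinensis skin bioassay scoring melanosome dispersion as skin darkening. Solutions were made by serial dilution from a 10⁻⁴ M stock. Potency was calculated along the linear portion of the dose-response curve and standardized to α-MSH = 1.00.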

frog = assay: Potency in the frog (Rana pipiens) skin bioassay relative to alpha-MSH; type: functional
Method in brief: as §1, with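 “Rana pipiens” for “Anolis carolinensis”, “stock. Responses are the mean ± SE of 6 or more skins.” for “stock.”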

Compound	Potency (lizara)	Potency (frog)
CC(=O)N[C@H]1CSSC[C@@H](C(=O)N[C@@H](CCCCN)C(N)=O)NC(=O)[C@H](Cc2c[nH]c3ccccc23)NC(=O)[C@H](CCCN=C(N)N)NC(=O)[C@H](Cc2ccccc2)NC(=O)[C@H](Cc2c[nH]cn2)NC(=O)[C@H](CCC(=O)O)NC1=O	0.07	0.16
CC(=O)N[C@H]1CSSC[C@@H](C(N)=O)NC(=O)[C@H](Cc2c[nH]c3ccccc23)NC(=O)[C@H](CCCN=C(N)N)NC(=O)[C@H](Cc2ccccc2)NC(=O)[C@H](Cc2c[nH]cn2)NC(=O)[C@H](CCC(=O)O)NC1=O	0.003	0.06
CC(=O)N[C@H]1CSSC[C@@H](C(N)=O)NC(=O)[C@H](Cc2c[nH]c3ccccc23)NC(=O)[C@H](CCCN=C(N)N)NC(=O)[C@@H](Cc2ccccc2)NC(=O)[C@H](Cc2c[nH]cn2)NC(=O)[C@H](CCC(=O)O)NC1=O	0.5	0.75
CC(=O)N[C@H]1CSSC[C@@H](C(=O)N[C@@H](CCCCN)C(N)=O)NC(=O)[C@H](Cc2c[nH]c3ccccc23)NC(=O)[C@H](CCCN=C(N)N)NC(=O)[C@@H](Cc2ccccc2)NC(=O)[C@H](Cc2c[nH]cn2)NC(=O)[C@H](CCC(=O)O)NC1=O	3	2.5
CC(=O)N[C@@H](CO)C(=O)N[C@@H](Cc1ccc(O)cc1)C(=O)N[C@@H](CO)C(=O)N[C@H]1CSSC[C@@H](C(=O)N[C@@H](CCCCN)C(=O)N2CCC[C@H]2C(=O)N[C@H](C(N)=O)C(C)C)NC(=O)[C@H](Cc2c[nH]c3ccccc23)NC(=O)[C@@H](CCCN=C(N)N)NC(=O)[C@H](Cc2ccccc2)NC(=O)[C@@H](Cc2c[nH]cn2)NC(=O)[C@H](CCC(=O)O)NC1=O	2	10
